Measurements reported in ChEMBL document CHEMBL1126587, “Novel 6-alkoxypurine 2',3'-dideoxynucleosides as inhibitors of the cytopathic effect of the human immunodeficiency virus” (J Med Chem, 1993).
“And” between values parts separate entries of the source, which are not always exact repeats. Identical values can stand only once.

How the values were obtained:
[1] = Percentage of D98 cell growth at 100 uM nucleosides after 4 days.; format: functional, Homo sapiens
Procedure, shortened: (§1)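 Human sternal marrow D-98 cells or mouse connective tissue L cells exposed to 100 μM nucleoside for 4 days. Growth expressed as % of untreated control, which underwent at least three doublings.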

[2] = system: MT4; test: Percentage of MT-4 cell growth was calculated at 100 uM nucleosides after 5 days.; format: functional, Homo sapiens
Procedure, shortened: (§2)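 MT4 cells exposed to 100 μM nucleoside for 5 days, growth given as % of untreated control, which underwent at least three doublings.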

[3] = system: MT4; test: Anti-Human immunodeficiency virus activity against MT-4 cells; format: functional, cell-based
Procedure, shortened: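 MT4 cells infected with HTLV-IIIB at 100-fold TCID50 (100-fold the virus stock concentration giving 50% growth inhibition), compound present for 5 days. IC50 from cell growth protection. Each compound run in triplicate at least five times.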

[4] = system: L cells; test: Percentage of L cell growth at 100 uM nucleosides after 4 days.; format: functional, Mus musculus, L929; procedure, shortened: as §1
[5] = system: MT4; test: Effect of Coformycin on the Anti-HIV activity in MT-4 cells; format: functional, cell-based; details: Homo sapiens
Procedure, shortened: (§3)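 Anti-HIV-1 assay in MT4 cells infected with 100-fold TCID50 HTLV-IIIB over 5 days, run with EHNA or coformycin at 0.1 or 1.0 μM to block deaminase; control wells received PBS in their place. IC50 determined; triplicates, at least five runs.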

[6] = system: MT4; test: Effect of Erythro-9-(2-Hydroxy-3-nonyl) adenine (EHNA) on the Anti-HIV activity in MT-4 cells; format: functional, cell-based, Homo sapiens; procedure, shortened: as §3
[7] = system: MT4; test: Effect of Phosphate buffered saline on the Anti-HIV activity in MT-4 cells; format: functional, cell-based; details: Homo sapiens; procedure, shortened: as §3
[8] = (§4) Percentage of control cell growth was calculated at 100 uM nucleosides after 4 days; format: functional, Homo sapiens; procedure, shortened: as §1
[9] = system: L cells; test: as §4; format: functional, Mus musculus, L929; procedure, shortened: as §1
[10] = system: MT4; test: Percentage of control cell growth was calculated at 100 uM nucleosides after 5 days; format: functional, Homo sapiens; procedure, shortened: as §2
[11] = system: MT4; test: Effect of Coformycin on the Anti-HIV activity in MT-4 cells at 0.10 uM; format: functional, cell-based; details: Homo sapiens; procedure, shortened: as §3
[12] = system: MT4; test: Effect of Coformycin on the Anti-HIV activity in MT-4 cells at 1.0 uM; format: functional, cell-based; details: Homo sapiens; procedure, shortened: as §3
[13] = system: MT4; test: Effect of Erythro-9-(2-Hydroxy-3-nonyl) adenine (EHNA) on the Anti-HIV activity in MT-4 cells at 0.10 uM; format: functional, cell-based; details: Homo sapiens; procedure, shortened: as §3
[14] = system: MT4; test: Effect of Erythro-9-(2-Hydroxy-3-nonyl) adenine (EHNA) on the Anti-HIV activity in MT-4 cells at 1.0 uM; format: functional, cell-based; details: Homo sapiens; procedure, shortened: as §3

SMILES	Control [1]	Control [2]	IC50 [3]	Control [4]	further results
CCCOc1ncnc2c1ncn2C1CCC(CO)O1 (stereo not given)	87%	100%	> 100 µM	87%	–
CC[C@H](C)Oc1ncnc2c1ncn2[C@H]1CC[C@@H](CO)O1	81%	100%	80 µM	85%	–
C/C=C/COc1ncnc2c1ncn2C1CCC(CO)O1 (stereo not given)	35%	100%	59 µM	58%	IC50 [5]: > 200 µM; IC50 ([6]; Homo sapiens, MT4): 50 µM; IC50 ([6]; mt4): 80 µM; IC50 [7]: 70 µM
CCCCCCOc1ncnc2c1ncn2C1CCC(CO)O1 (stereo not given)	54%	100%	18 µM	42%	IC50 [5]: > 200 µM; IC50 [6]: 25 µM and 60 µM; IC50 [7]: 24 µM
OCC1CCC(n2cnc3c(OCCF)ncnc32)O1 (stereo not given)	76%	100%	> 100 µM	100%	–
CCCCCCCCCCOc1ncnc2c1ncn2C1CCC(CO)O1 (stereo not given)	–	–	> 5 µM	–	Control [8]: <1%; Control [9]: 6%; Control [10]: 20%
CCCCCCCCOc1ncnc2c1ncn2C1CCC(CO)O1 (stereo not given)	–	–	> 32 µM	–	Control [8]: 29%; Control [9]: 28%
CCCCCOc1ncnc2c1ncn2C1CCC(CO)O1 (stereo not given)	60%	100%	50 µM	48%	–
CC(C)Oc1ncnc2c1ncn2C1CCC(CO)O1 (stereo not given)	74%	100%	100 µM	72%	–
CCCCCCCOc1ncnc2c1ncn2C1CCC(CO)O1 (stereo not given)	–	–	25 µM	–	Control [8]: 47%; Control [9]: 34%
CCC(CC)Oc1ncnc2c1ncn2C1CCC(CO)O1 (stereo not given)	60%	100%	> 100 µM	68%	–
CCCCOc1ncnc2c1ncn2C1CCC(CO)O1 (stereo not given)	85%	100%	70 µM	68%	IC50 [5]: > 200 µM; IC50 ([6]; mt4): 26 µM and 70 µM; IC50 [7]: 38 µM
CCOc1ncnc2c1ncn2C1CCC(CO)O1 (stereo not given)	82%	100%	> 100 µM	90%	–
CCCC(C)Oc1ncnc2c1ncn2C1CCC(CO)O1 (stereo not given)	81%	100%	80 µM	67%	–
CCCCCCCCCOc1ncnc2c1ncn2C1CCC(CO)O1 (stereo not given)	–	–	> 5 µM	–	Control [8]: 27%; Control [9]: 23%
CCC(C)Oc1ncnc2c1ncn2[C@H]1CC[C@@H](CO)O1 (stereo not given in full)	77%	100%	> 100 µM	77%	–
OCC1CCC(n2cnc3c(OCC(F)(F)F)ncnc32)O1 (stereo not given)	82%	100%	> 100 µM	82%	–
COc1ncnc2c1ncn2C1CCC(CO)O1 (stereo not given)	97%	100%	> 100 µM	96%	–
O=c1[nH]cnc2c1ncn2[C@H]1CC[C@@H](CO)O1 [DIDANOSINE]	97%	100%	23 µM	100%	IC50 [11]: 28 µM; IC50 [12]: 39 µM; IC50 [13]: 30 µM; IC50 [14]: 31 µM; IC50 [7]: 30 µM
CC[C@@H](C)Oc1ncnc2c1ncn2[C@H]1CC[C@@H](CO)O1	81%	100%	> 100 µM	81%	–
CC(C)COc1ncnc2c1ncn2C1CCC(CO)O1 (stereo not given)	98%	100%	52 µM	98%	–
C=CCOc1ncnc2c1ncn2C1CCC(CO)O1 (stereo not given)	68%	100%	97 µM	70%	–
